Published values gathered from unrelated publications.
Each line is one published result; the experiments were not run side by side.
Target: Dual specificity mitogen-activated protein kinase kinase 4 (MAP2K4, Homo sapiens, UniProt P45985)
One construct used (P45985 1-399): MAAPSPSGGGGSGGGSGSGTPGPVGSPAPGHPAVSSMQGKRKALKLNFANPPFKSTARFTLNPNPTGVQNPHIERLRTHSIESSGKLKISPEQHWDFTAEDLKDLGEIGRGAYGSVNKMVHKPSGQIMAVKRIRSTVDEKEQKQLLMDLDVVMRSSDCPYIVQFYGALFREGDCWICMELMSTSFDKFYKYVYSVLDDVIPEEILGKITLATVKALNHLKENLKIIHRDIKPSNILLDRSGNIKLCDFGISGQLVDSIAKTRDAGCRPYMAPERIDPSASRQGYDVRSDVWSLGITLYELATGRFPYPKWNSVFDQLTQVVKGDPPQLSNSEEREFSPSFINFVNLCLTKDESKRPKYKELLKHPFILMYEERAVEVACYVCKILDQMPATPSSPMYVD

| SMILES | read-out | action | method | cell line | concentration | endpoint | result |
| --- | --- | --- | --- | --- | --- | --- | --- |
| CC(C)(C)c1nc2c(s1)c1nc(N)ncc1c1ccc(NS(=O)(=O)c3c(F)cccc3F)c(F)c12 | enzyme activity | inhibitor | radiometric |  | 1 µM | remaining activity | 81% |
| C[C@H](c1ccc(F)cc1)N(Cc1cccc(C(=O)O)c1)C(=O)c1cnc2ccccc2c1 | cell-free assay |  | competition with immobilised ligand |  | 1 µM | remaining binding | 100% |
| Cc1ccc(C(=O)Nc2ccc(CN3CCN(C)CC3)c(C(F)(F)F)c2)cc1C#Cc1cnc2cccnn12 | enzyme activity | inhibitor |  |  | 23.5 nM | remaining activity | 97% |
| O=C(Nc1cnn(-c2csc(C(=O)NC3COC3)c2)c1)Nc1ccccc1Cl | enzyme activity | inhibitor |  |  | 5 µM | remaining activity | 113% |
| CN1CCN(c2cnc3c(C4CCN(C(=O)c5ccc(OC(F)(F)F)cc5N)CC4)ncnc3c2)CC1 | cell-free assay |  | competition with immobilised ligand |  | 1 µM | remaining binding | 100% |
| CC(C)(C)c1nc(-c2cccc(NS(=O)(=O)c3c(F)cccc3F)c2F)c(-c2ccnc(N)n2)s1 | enzyme activity | inhibitor | radiometric |  | 1 µM | remaining activity | 87% |
| CC(C)(O)[C@H]1CC[C@H](Nc2ccc3ncc(-c4cccc(C(F)(F)F)c4)n3n2)CC1 | enzyme activity | inhibitor |  |  | 1 µM | remaining activity | 102% |
| Nc1ncnc2occ(-c3ccc(NC(=O)Nc4cc(C(F)(F)F)ccc4F)cc3)c12 | cell-free assay | inhibitor |  |  | 20 µM | remaining signal | 3.9% |
| CCN1CCN(Cc2ccc(NC(=O)c3ccc(C)c(Oc4ccnc5[nH]ccc45)c3)cc2C(F)(F)F)CC1 | target engagement in cells | inhibitor | chemoproteomics | A-375 | 0.5 µM | inhibition | -23% |
| Cc1sc(C(=O)NC2COC2)cc1-n1cc(NC(=O)Nc2c(F)cccc2Cl)cn1 | enzyme activity | inhibitor |  |  | 10 µM | remaining activity | 93% |
| CN(CCCC(F)(F)F)c1nccc(-c2cnn3ncccc23)n1 | binding |  |  |  | 1 µM | remaining binding | 100% |
